Laboratory results reported in article PMC3481835 (Clinical pharmacology and therapeutics, 2011).
Like-named read-outs stand apart in the source and are kept apart here.

Assays:
[1] = system: CYP3A4; conditions: cited from earlier work; for decrease in urinary 6β-hydroxycortisol to cortisol-ratio: range printed for the three inhibitors
[2] = Renal clearance of cortisol; type: in vivo, human
[3] = biological target: T1, CYP3A4 (Homo sapiens, UniProt P08684); conditions: recombinant enzyme, pH 7.4
[4] = biological target: T2, CYP2B6 (Homo sapiens, UniProt P20813); conditions: recombinant enzyme
T2 sequence (P20813 1-491): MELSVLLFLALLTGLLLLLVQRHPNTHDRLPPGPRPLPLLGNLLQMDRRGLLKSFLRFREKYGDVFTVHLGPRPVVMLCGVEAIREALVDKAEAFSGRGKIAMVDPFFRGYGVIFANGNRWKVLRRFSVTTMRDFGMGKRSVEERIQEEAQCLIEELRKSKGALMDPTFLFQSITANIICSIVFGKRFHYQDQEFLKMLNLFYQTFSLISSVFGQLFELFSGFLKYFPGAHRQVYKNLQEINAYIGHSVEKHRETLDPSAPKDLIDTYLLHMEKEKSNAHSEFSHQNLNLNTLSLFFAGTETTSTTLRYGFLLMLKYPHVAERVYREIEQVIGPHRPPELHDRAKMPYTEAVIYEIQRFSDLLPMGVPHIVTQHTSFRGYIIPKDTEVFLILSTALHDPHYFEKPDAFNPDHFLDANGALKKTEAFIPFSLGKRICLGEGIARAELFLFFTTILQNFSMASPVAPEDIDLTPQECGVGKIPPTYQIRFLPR

[5] = biological target: T2, CYP2B6; assay: 6β-hydroxylation by recombinantly-expressed CYP2B6; conditions: recombinantly-expressed enzyme
[6] = Fraction unbound; type: in vitro ADME; conditions: human, pooled human liver microsomes
Summary of the method: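 Pooled microsomes from three CYP3A5*3/*3 donors (equal protein each), 0.5 mg/mL, spiked with test compound at 5, 50 or 1000 nM, duplicates. Each sample split: one aliquot ultracentrifuged at 445,760 g, 140 min, 37 °C; the other held at 37 °C for the same time. Upper clear layer and uncentrifuged sample taken into ACN with deuterated internal standard; HPLC (C8, ammonium acetate/ACN gradient) with LC-MS.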

[7] = biological target: T1, CYP3A4; assay: Formation clearance; type: in vivo; conditions: 50 mg itraconazole
[8] = system: CYP3A4; type: in vivo, human
[9] = Plasma concentrations of cortisol and cortisone after itraconazole; type: in vivo, human; conditions: single doses 50, 200 and 400 mg po
[10] = system: CYP3A4; conditions: during treatment; cited from earlier work
[11] = biological target: T1, CYP3A4; assay: in vitro; conditions: pH 7.4
[12] = biological target: T1, CYP3A4; assay: in vitro; conditions: pH 7.4; remark: listed apart in the source
[13] = system: CYP3A4; conditions: cited from earlier work; for predicted decrease in CYP3A4 mediated clearance: predicted from I/Ki

T1 sequence (P08684 whole entry): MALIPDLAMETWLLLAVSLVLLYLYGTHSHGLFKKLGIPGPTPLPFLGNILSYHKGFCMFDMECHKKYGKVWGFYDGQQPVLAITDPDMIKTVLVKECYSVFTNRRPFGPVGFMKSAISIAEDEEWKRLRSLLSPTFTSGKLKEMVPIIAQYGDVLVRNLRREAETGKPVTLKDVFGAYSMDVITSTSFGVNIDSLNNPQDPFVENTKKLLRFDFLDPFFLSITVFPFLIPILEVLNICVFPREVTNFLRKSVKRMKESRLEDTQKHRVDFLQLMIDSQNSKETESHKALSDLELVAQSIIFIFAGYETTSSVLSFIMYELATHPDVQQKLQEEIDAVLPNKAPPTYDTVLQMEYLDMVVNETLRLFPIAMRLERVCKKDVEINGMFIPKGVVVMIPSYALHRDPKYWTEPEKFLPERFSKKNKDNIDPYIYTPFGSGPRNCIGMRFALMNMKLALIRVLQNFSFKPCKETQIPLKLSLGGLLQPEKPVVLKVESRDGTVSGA

CC(C)CN(C[C@@H](O)[C@H](Cc1ccccc1)NC(=O)O[C@H]1CCOC1)S(=O)(=O)c1ccc(N)cc1 [amprenavir]
effect on urinary 6β-hydroxycortisol to cortisol ratio [1]: no significant inhibitory effect

CC[C@H]1OC(=O)[C@H](C)[C@@H](O[C@H]2C[C@@](C)(OC)[C@@H](O)[C@H](C)O2)[C@H](C)[C@@H](O[C@@H]2O[C@H](C)C[C@H](N(C)C)[C@H]2O)[C@](C)(OC)C[C@@H](C)C(=O)[C@H](C)[C@@H](O)[C@]1(C)O [clarithromycin]
decrease in urinary 6β-hydroxycortisol to cortisol-ratio [1]: 15-65%

C[C@]12CCC(=O)C=C1CC[C@@H]1[C@@H]2[C@@H](O)C[C@@]2(C)[C@H]1CC[C@]2(O)C(=O)CO [cortisol]
CL renal ([2]; both, human, urine and plasma): 0.283 mL/min | intrinsic clearance (CLint), 6β-hydroxylation by CYP3A4 [3]: 0.18 mL/min/nmol CYP3A4 | v, 6β-hydroxylation by CYP2B6 ([4]; human, 25 µM, pH 7.4): 0.11 pmol/min/pmol | CYP3A4 mediated CLint relative to CYP2B6 mediated CLint ([4]; human, pH 7.4): 40 fold | apparent CYP2B6 mediated intrinsic clearance ([4]; human, pH 7.4): 0.0045 mL/min/nmol P450 | 6β-hydroxylation detected with CYP2B6 [4]: observed

C[C@]12CCC(=O)C=C1CC[C@@H]1[C@@H]2C(=O)C[C@@]2(C)[C@H]1CC[C@]2(O)C(=O)CO [cortisone]
6β-hydroxylation detected with CYP2B6 [5]: not

C#C[C@]1(O)CC[C@H]2[C@@H]3CCC4=Cc5oncc5C[C@]4(C)[C@H]3CC[C@@]21C [danazol]
decrease in urinary 6β-hydroxycortisol to cortisol-ratio [1]: 15-65%

CCC(C)n1ncn(-c2ccc(N3CCN(c4ccc(OCC5COC(Cn6cncn6)(c6ccc(Cl)cc6Cl)O5)cc4)CC3)cc2)c1=O (stereo not shown) [itraconazole]
fraction unbound at 140 min [6]: 0.046 ± 0.01 | decrease in the CLf processes [7]: No significant decrease | effect on renal clearance of cortisol ([2]; escalating itraconazole doses): unchanged | predicted decrease in oral midazolam clearance ([8]; 50 mg ITZ): 30% | predicted decrease in hepatic midazolam clearance ([8]; 50 mg ITZ, from circulating ITZ and metabolites and in vitro IC50): 21% | predicted decrease in oral midazolam clearance ([8]; 200 mg ITZ): 77% | effect on the plasma concentrations of cortisol or cortisone [9]: no effect | decrease in 4β-hydroxycholesterol concentrations [10]: 21-29% | decrease in total cholesterol [10]: 10% | Emax at 15 min [11]: 78 to 85% | Emax at 15 min [12]: 78 to 85% | decrease in MDZ CL/F ([13]; 50 mg itraconazole): 50% | predicted decrease in CYP3A4 mediated clearance ([13]; 24-48 hours after 400 mg): 50-70% | decrease in MDZ CL/F ([13]; 200 and 400 mg itraconazole): 80% | expected persistence of CYP3A4 inhibition ([13]; after 400 mg, return to baseline at 72 hours): 48 h | RKi (IC50,in vitro/IC50,in vivo), itraconazole-oral MDZ interaction [13]: 14.5 | predicted decrease in CYP3A4 mediated clearance ([13]; first 24 hours after 400 mg): 70-90%

Cc1ncc2n1-c1ccc(Cl)cc1C(c1ccccc1F)=NC2 [midazolam]
in vivo fm attributed to CYP3A4, midazolam metabolism ([13]; ref not given): 84%
